# Measured values reported in ChEMBL document CHEMBL1124444, “Hydroxyacetophenone-derived antagonists of the peptidoleukotrienes” (1989).
# Biological target: T1, Cysteinyl leukotriene receptor 1 (Cavia porcellus) (UniProt Q2NNR5)
# T1 sequence (whole entry): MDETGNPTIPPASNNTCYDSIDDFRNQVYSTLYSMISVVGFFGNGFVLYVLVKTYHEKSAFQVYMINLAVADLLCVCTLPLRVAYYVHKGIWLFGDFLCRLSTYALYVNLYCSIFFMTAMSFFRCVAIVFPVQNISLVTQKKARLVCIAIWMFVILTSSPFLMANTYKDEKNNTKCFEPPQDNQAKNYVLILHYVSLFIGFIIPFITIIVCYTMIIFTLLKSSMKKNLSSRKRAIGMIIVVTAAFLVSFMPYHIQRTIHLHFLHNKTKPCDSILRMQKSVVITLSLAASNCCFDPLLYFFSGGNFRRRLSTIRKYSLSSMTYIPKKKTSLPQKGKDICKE
# Assay: Dissociation constant (KB) […] was evaluated in vitro in isolated guinea pig tracheal strips
# Conditions: not given
row,Structure (SMILES),Kb [nM]
1,COc1cc(C(=O)O)ccc1COc1ccc(C(C)=O)c(O)c1C,850

# Species: Cavia porcellus
# Assay: Percent inhibition of the leukotriene E4 (LTE4)-induced contraction of guinea pig tracheal spirals at 10 uM concentration
# Type: functional
# Conditions: Trachea
# Procedure, shortened: (§1)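 Guinea pig tracheal spirals were split into paired sections in 10 mL baths of modified Krebs at 37 °C, gassed with 95% O₂/5% CO₂, under 2 g resting tension. After 60 min equilibration (washes every 15 min), reproducible contractions to 8 nM LTD₄ or 8 nM LTE₄ were obtained. Compound was added for 10 min, then agonist challenge repeated; percent inhibition is relative to the vehicle-treated paired section.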
row,Structure (SMILES),inhibition at 10 µM [%]
1,CCCc1c(NCc2ccc(C(=O)O)cc2OC)ccc(C(C)=O)c1O,73
2,C/C=C/c1cc(=O)oc2c(CCC)c(OCc3ccc(C(=O)O)cc3OC)ccc12,21
3,COc1cc(C(=O)O)ccc1CN(Cc1ccccc1)c1ccc(C(C)=O)c(O)c1,36
4,CCCNc1c(C(C)=O)ccc(OCc2ccc(C(=O)O)cc2OC)c1CCC,61
5,COc1cc(C(=O)O)ccc1COc1ccc(C(C)=O)c(O)c1C/C=C/c1ccccc1,32
6,CCCc1c(OCc2ccc(C(=O)O)cc2OC)ccc(C(C)=O)c1OCc1ccc(OC)cc1,25
7,CC/N=C(/NCC)NCCCC[C@@H](NC(=O)[C@H](Cc1ccc(O)cc1)NC(=O)[C@H](CO)NC(=O)[C@@H](Cc1c[nH]c2ccccc12)NC(=O)[C@@H](Cc1ccc(Cl)cc1)NC(=O)[C@@H](Cc1ccc(Cl)cc1)NC(C)=O)C(=O)N[C@@H](CC(C)C)C(=O)N[C@@H](CCCN=C(N)N)C(=O)N1CCC[C@H]1C(=O)N[C@H](C)C(N)=O,40
8,CCCc1cc2ccccc2cc1OCc1ccc(C(=O)O)cc1OC,51
9,CCCc1c(N(Cc2ccc(C(=O)O)cc2OC)C(=O)c2ccccc2)ccc(C(C)=O)c1O,12
10,CCCc1c(OCc2ccc(C(=O)O)cc2OC)ccc(C(=O)NC)c1O,50
11,CCCCCCOc1c(C(C)=O)ccc(OCc2ccc(C(=O)O)cc2OC)c1CCC,22
12,CCCc1c(OCc2ccc(C(=O)O)cc2OC)ccc2c(/C=C/c3ccccc3)cc(=O)oc12,7
13,C/C=C\c1cc(=O)oc2c(CCC)c(OCc3ccc(C(=O)O)cc3OC)ccc12,23
14,C=CCc1c(OCc2ccc(C(=O)O)cc2OC)ccc(C(C)=O)c1O,100
15,COc1cc(C(=O)O)ccc1COc1ccc(C(C)=O)c(O)c1CCCC(C)=O,21
16,COc1cc(C(=O)O)ccc1COc1ccc(C(C)=O)c(OCc2ccccc2)c1,24

# Species: Cavia porcellus
# Assay: Percent inhibition of the leukotriene E4 (LTE4)-induced contraction of guinea pig tracheal spirals at 10 uM concentration; NS means data was not statistically significant.
# Type: functional
# Conditions: Trachea
# Procedure, shortened: as §1
row,Structure (SMILES),inhibition
1,CCCc1c(O)cccc1OCc1ccc(C(=O)O)cc1OC,Not statistically significant
2,CCCc1c(OCc2ccc(C(=O)O)cc2OC)ccc(C(C)=O)c1NC(=O)c1ccccc1,Not statistically significant
3,CCCc1c(OCc2ccc(/C=C/C(=O)Nc3nn[nH]n3)cc2)ccc(C(C)=O)c1O,Not statistically significant
4,CCCc1c(OCc2ccc(C(=O)O)cc2OC)ccc(-c2ccc3ccccc3n2)c1O,Not statistically significant
5,CCCc1c(OCc2ccc(C(=O)NS(=O)(=O)c3ccccc3)cc2OC)ccc(C(C)=O)c1O,Not statistically significant
6,C=CCc1c(OCc2ccc(C(=O)O)cc2OC)cc2oc(-c3ccccc3)cc(=O)c2c1O,Not statistically significant
7,COc1cc(C(=O)O)ccc1COc1cc(O)c2c(=O)ccn(C)c2c1,Not statistically significant
8,CCCc1cc2c(cc1OCc1ccc(C(=O)O)cc1OC)C(=O)c1ccccc1-2,Not statistically significant
9,COc1cc(C(=O)O)ccc1CNc1ccc(C(C)=O)c(O)c1,Not statistically significant
10,CCCc1c(OCc2ccc(C(=O)O)cc2OC)ccc2c1C(=O)c1ccccc1-2,Not statistically significant
11,CCCCOC(=O)c1ccc(OCc2ccc(C(=O)O)cc2OC)c(CCC)c1O,Not statistically significant
12,CCCCCCOc1cc(OCc2ccc(C(=O)O)cc2OC)ccc1C(C)=O,Not statistically significant
13,CCCc1c(OCc2cccc(NS(=O)(=O)c3ccccc3)c2)ccc(C(C)=O)c1O,Not statistically significant
14,CCCN(C(=O)c1ccc(C(=O)O)cc1)c1ccc(C(C)=O)c(O)c1,Not statistically significant
15,CCCc1c(OCc2ccc(C(=O)O)cc2OC)ccc(C(C)=O)c1NC(C)=O,Not statistically significant
16,CCCc1c(OCc2ccc(C(=O)O)cc2OC)cc2oc(-c3ccccc3)cc(=O)c2c1O,Not statistically significant

# Tested on: Cavia porcellus
# Assay: Compound (50 mg/kg, intraperitoneally) was tested in spontaneously breathing, conscious guinea pigs challenged with aerosolized LTD4 (60-min pretreatment)
# Type: functional
# Conditions: not given
row,Structure (SMILES),Protection [%]
1,CCCc1c(OCc2ccc(C(=O)O)cc2OC)ccc(C(=O)NC)c1O,33
2,COc1cc(C(=O)O)ccc1COc1ccc(C(C)=O)c(O)c1C,17

# Species: Cavia porcellus
# Assay: Inhibition of the leukotriene D4 (LTD4)-induced contraction of guinea pig tracheal spirals at 10 uM concentration
# Type: functional
# Conditions: Trachea
# Procedure, shortened: as §1
row,Structure (SMILES),inhibition at 10 µM [%]
1,CCCc1c(OCc2ccc(C(=O)O)cc2)ccc(C(=O)C(F)(F)F)c1O,36
2,CCCc1c(OCCCCSCCC(=O)O)ccc(C(C)=O)c1O,74
3,CCCc1c(OCc2ccc(C(=O)O)cc2OC)ccc2c(=O)ccoc12,44
4,CCCc1c(OCc2cc(Br)c(C(=O)O)cc2OC)ccc(C(C)=O)c1O,43
5,CCCc1c(OCc2ccc(C(=O)O)cc2OC)ccc(C(=O)Nc2ccccc2)c1O,25
6,CCCc1c(OCc2cccc(N)c2)ccc(C(C)=O)c1O,39
7,CCCc1cc(C(C)=O)ccc1OCc1ccc(C(=O)O)cc1OC,67
8,CCCc1c(OCCCCC(=O)O)ccc(C(C)=O)c1O,18
9,CCCc1c(OCc2ccc(C(=O)NO)cc2OC)ccc(C(C)=O)c1O,65
10,CCCc1c(OCc2ccc(C(=O)NS(C)(=O)=O)cc2OC)ccc(C(C)=O)c1O,97
11,CCCc1c(OCCCCCC(=O)O)ccc(C(C)=O)c1O,52
12,CCCCCCNc1cc(OCc2ccc(C(=O)O)cc2OC)ccc1C(C)=O,11
13,CCCc1c(OCCCCSCC(=O)O)ccc(C(C)=O)c1O,75
14,CCCc1c(OCCCS(=O)(=O)CC(=O)O)ccc(C(C)=O)c1O,34
15,CCCc1c(OC(c2ccccc2)c2ccc(C(=O)O)cc2)ccc(C(C)=O)c1O (configuration not stated),16
16,CCCc1c(OCc2cccc(NS(C)(=O)=O)c2)ccc(C(C)=O)c1O,26
17,COc1cc(C(=O)O)ccc1COc1ccc(C(C)=O)c(O)c1C,73
18,CCCc1c(OCC(=O)c2ccc(C(=O)O)cc2)ccc(C(C)=O)c1O,66
19,CCCc1c(OCc2ccc(C(=O)O)cc2OCC)ccc(C(C)=O)c1O,83
20,CCCc1c(OCc2ccc(C(=O)O)cc2)ccc(C(C)=O)c1O,100
21,CCCc1c(OCc2ccc(C(=O)OC)cc2OCCCn2cnnn2)ccc(C(C)=O)c1O,75
22,CCCc1cc(C(C)O)ccc1OCc1ccc(C(=O)O)cc1OC (configuration not stated),44
23,CCCc1c(OCc2ccc(C(=O)O)cc2[N+](=O)[O-])ccc(C(C)=O)c1O,93
24,CCCc1c(OCCCSCCC(=O)O)ccc(C(C)=O)c1O,50
25,CCCc1c(OCc2ccc(OCCCc3nnn[nH]3)cc2)ccc(C(C)=O)c1O,56
26,CCCc1c(OCc2ccc(/C=C/c3nn[nH]n3)cc2)ccc(C(C)=O)c1O,44

# Species: Cavia porcellus
# Assay: Percent inhibition of the leukotriene D4 (LTD4)-induced contraction of guinea pig tracheal spirals at 3.3 uM concentration
# Type: functional
# Conditions: Trachea, in the assay text read “leukotriene E4 (LTE4)” for “leukotriene D4 (LTD4)”
# Procedure, shortened: as §1
row,Structure (SMILES),inhibition at 3.3 µM [%]
1,CCCc1c(OCc2ccc(C(=O)NS(C)(=O)=O)cc2OC)ccc(C(C)=O)c1O,37
2,CCCc1c(OCc2ccc(C(=O)O)cc2OCCCC#N)ccc(C(C)=O)c1O,78
3,CCCc1c(OCc2ccc(-c3nn[nH]n3)cc2)ccc(C(C)=O)c1O,76
4,CCCc1c(OCc2ccc(-c3nn[nH]n3)c(Br)c2)ccc(C(C)=O)c1O,66
5,CCCc1c(OCc2ccc(C(=O)O)cc2OCCCn2cnnn2)ccc(C(C)=O)c1O,87
6,CCCc1c(OCc2cccc(NC(=O)CCC(=O)O)c2)ccc(C(C)=O)c1O,62

# Species: Cavia porcellus
# Assay: Percent inhibition of the leukotriene D4 (LTD4)-induced contraction of guinea pig tracheal spirals at 4 uM concentration
# Type: functional
# Conditions: Trachea
# Procedure, shortened: as §1
row,Structure (SMILES),inhibition at 4 µM [%]
1,CCCc1c(OCc2ccc(OC)c(/C=C/C(=O)O)c2)ccc(C(C)=O)c1O,63
2,CCCc1c(OCc2ccc(/C=C/C(=O)O)c(OC)c2)ccc(C(C)=O)c1O,66
3,COc1cc(C(=O)O)ccc1COc1ccc(C(C)=O)c(O)c1C,33
4,CCCc1c(OCc2ccc(C(=O)O)cc2)ccc(C(C)=O)c1O,36
5,CCCc1c(OCc2ccc(C(=O)O)cc2[N+](=O)[O-])ccc(C(C)=O)c1O,57
